The campaign covered roughly 2,400 compounds. Fewer than 10 were called active.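 How the source made its calls: active means average inhibition across replicates above the hit cutoff set in the earlier primary screen; inactive means the rest.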 Not all results are given here.
Molecular target: Procathepsin L (Homo sapiens) (UniProt P07711)
Assay: CTSL1 protease inhibition confirmation – biochemical, QFRET, triplicate, counter-screen for PFM18AAP inhibitor project (AID 2178);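 further: 0% = median of test compound wells and 100% = Z-Phe-Ala-diazomethylketone 1 µM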
Details: purified cathepsin L1, Z-Leu-Arg-MCA fluorescence; at 5.96 µM; active compounds read high
Procedure, shortened: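 Material: purified cathepsin L1 / Compound dosing: single nominal compound dose of 5.96 µM, 0.59% DMSO / Schedule: 30 min compound preincubation, then 90 min with substrate, 25 °C / Signal: MCA fluorescence measured at substrate addition and at 90 min / Read-out: % inhibition from fluorescence gain versus inhibitor control / Replicates: triplicate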

Procathepsin L (Homo sapiens), sequence (P07711 whole entry, looked up): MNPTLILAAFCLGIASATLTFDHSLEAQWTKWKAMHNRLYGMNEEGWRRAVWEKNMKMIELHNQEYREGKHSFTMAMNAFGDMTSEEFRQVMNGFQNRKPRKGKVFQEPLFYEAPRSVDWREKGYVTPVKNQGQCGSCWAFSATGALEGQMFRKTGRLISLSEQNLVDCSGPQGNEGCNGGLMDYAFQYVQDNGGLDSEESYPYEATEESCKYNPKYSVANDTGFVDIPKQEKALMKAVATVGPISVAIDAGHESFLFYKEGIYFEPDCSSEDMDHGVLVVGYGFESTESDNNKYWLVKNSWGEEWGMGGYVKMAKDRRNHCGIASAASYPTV

Compound | inhibition
CCN(CC)c1ccc(NC(=O)CCc2nnc3ccc(N4CCCCC4)nn23)c(C)c1 | 1.25% (inactive)
c1ccc2sc(NN=C3CCCC3)nc2c1 | 0.11% (inactive)
Cc1ccc(S(=O)(=O)N/N=C\c2cc3c(cc2[N+](=O)[O-])OCO3)cc1 | -3.66% (inactive)
Cc1csc(NC(=O)NC2(C(F)(F)F)Oc3ccccc3O2)n1 | -4.56% (inactive)
Cn1c(SCC(=O)N/N=C/c2ccc(O)c(O)c2)nc2ccccc21 | -2.42% (inactive)
O=C(O)CCn1c(O)c(C=C2N=c3ccccc3=N2)sc1=S | 2.67% (inactive)
NC(=O)c1c(NC(=O)CSc2nnc(-c3ccco3)n2N)sc2c1CCCC2 | -6.97% (inactive)
O=C(Nn1cnnc1)c1cc(Cl)ccc1Cl | -2.58% (inactive)
CC(C)C1N=C2c3ccccc3N=C(SCC(=O)c3ccc(O)c(O)c3)N2C1=O (stereo not drawn) | 6.47% (inactive)
COc1ccc(OCc2nnc3n2N=C(c2ccccc2)C(CC(=O)O)S3)cc1 (stereo not drawn) | 0.71% (inactive)
Cc1ccc(C)c(NC(=O)NNC(=O)c2ccc3ccccc3c2O)c1 | -3.43% (inactive)
CNC(=S)NNC(=O)c1ccc(N(C)C)cc1 | 3.16% (inactive)
CCN(CC)c1ccc(/C=N/Nc2nc(C)cc(C)n2)c(O)c1 | 4.21% (inactive)
COc1ccc(OCc2n[nH]c(=S)n2N)cc1 | -6.49% (inactive)
Cc1cc(C)nc(Nc2ncn[nH]2)n1 | -0.26% (inactive)
O=C(Oc1ccc(Br)cc1C(=S)N1CCOCC1)c1cccc([N+](=O)[O-])c1 | -0.38% (inactive)
Cc1ccc(-c2ccc(/C=C(\C#N)C(N)=S)o2)c([N+](=O)[O-])c1 | -0.99% (inactive)
O=C(CN1CCN(c2ccc(O)cc2)CC1)Nc1ccc(-c2ccccc2)cc1 | -1.37% (inactive)
Oc1ccc(/C=N/Nc2ccc(C(F)(F)F)cn2)cc1O | -2.87% (inactive)
CCCc1nc2ccccc2c(=O)n1/N=C/c1ccc(O)c(O)c1 | -0.21% (inactive)
Cc1cc(C)nc(NNC2=CC(=O)CC(C)(C)C2)n1 | -3.35% (inactive)

Compound | inhibition
CCN(CC)c1ccc2oc(=O)c(C)nc2c1 | -1.42% (inactive)
COc1c(O)ccc2c1CN1CCc3cc4c(cc3C1C2)OCO4 (stereo not drawn) | -3.11% (inactive)
CC(C)(C)c1nnc(N/N=C/c2ccc(O)cc2)n(N)c1=O | -5.72% (inactive)
Oc1ccc(/C=N/NC2=NCCCCC2)c(O)c1 | 1.65% (inactive)
CC(C)(C)C(=O)OCc1nc(-c2ccc(O)c(O)c2)cs1 | -4.53% (inactive)
NC(=S)N/N=C/c1coc2cc(Cl)ccc2c1=O | 1.96% (inactive)
CCn1ccnc1CNC(=O)CC1C(=O)NCCN1Cc1ccc(F)cc1Cl (stereo not drawn) | -3.42% (inactive)
COc1cc(/C=N/NC(=S)Nc2cccnc2)cc(OC)c1O | -3.45% (inactive)
Cn1c(=O)[nH]c(=O)c2c1[nH]c(=S)n2Cc1ccccc1 | -1.96% (inactive)
CC1CCN(C(=O)c2ccc3c(c2)NC(=O)CN3)CC1 | -3.71% (inactive)
O=C(O)c1cccc(NC(=S)N/N=C/c2c[nH]c3ccccc23)c1 | -2.87% (inactive)
O=C(Nc1cccc([N+](=O)[O-])c1)Nn1cnnc1 | -5.02% (inactive)
COc1cc(/C=N\Nc2ccc([N+](=O)[O-])cn2)ccc1OCC(=O)O | 6.51% (inactive)
CC(C)c1ccc(NC(=S)NNc2ccc(Cl)c(C(=O)O)c2)cc1 | -5.45% (inactive)
Cc1nc2ccc(S(=O)(=O)NCC(=O)O)cc2s1 | -0.46% (inactive)
O=C(CSc1ncn[nH]1)Nc1ccnc2ccccc12 | -0.72% (inactive)
CCOc1cccc(/C=N/NC(=S)NCCN2CCOCC2)c1O | 3.05% (inactive)
CCOc1ccc(C2C3=C(CCCC3=O)N(CC(=O)O)C3=C2C(=O)CCC3)cc1 | 0.31% (inactive)
COc1cc(/C=C2/C(=O)NN(c3cccc(Cl)c3)C2=O)cc(Br)c1O | -3.26% (inactive)
O=C(CO/N=C/c1ccccc1O)NNC(=O)c1ccccc1Cl | -40.2% (inactive)
COc1ccc2c(c1)C(C)=CC(C)(C)N2C(=O)Nc1ccccc1 | 0.44% (inactive)

Compound | inhibition
Oc1ccc(N2CCN(C(=S)NCc3ccccc3)CC2)cc1 | 0.35% (inactive)
Cc1ccc2nc(-c3cccc(Br)c3)cc(C(=O)Nn3cnnc3)c2c1 | -9.17% (inactive)
CN(C)c1ccc(C(CC(=O)O)C(=O)O)cc1 (stereo not drawn) | -7.14% (inactive)
CC(OC(=O)c1ccc2noc(-c3ccccc3)c2c1)C(N)=O (stereo not drawn) | 2.03% (inactive)
NC(=O)C1CCN(C(=O)/C(=C/c2ccco2)NC(=O)c2ccccc2)CC1 | -6.56% (inactive)
Cc1cccc(NC(=O)c2sc3nc(N4CCOCC4)c4c(c3c2N)CCCC4)c1 | -1.63% (inactive)
CSc1n[nH]c(=S)n1N | -0.69% (inactive)
CC(C)(C)NC(=O)C(c1ccncc1)N(C(=O)CNC(=O)c1ccco1)c1ccc2c(c1)OCO2 (stereo not drawn) | -6.31% (inactive)
Cc1nc2nc[nH]n2c(=O)c1C/C=C/c1ccccc1 | -4.98% (inactive)
COc1ccc(N/C=C(\C2OC(=O)c3ccccc32)[N+](=O)[O-])cc1 (stereo not drawn) | -5.34% (inactive)
c1ccc2c(c1)OCC(c1nn3cnnc3s1)O2 (stereo not drawn) | 2.86% (inactive)
COc1cc(/C=N/Nc2nn3cnnc3c3ccccc23)cc(OC)c1OC | 3.85% (inactive)
ClC1(Cl)CC1CSc1ncn[nH]1 (stereo not drawn) | -4.69% (inactive)
S=c1[nH]nc2c3c4c(sc3ncn12)CCCC4 | -1.23% (inactive)
Cc1ccc(-c2noc(CC(c3ccccc3)c3ccccc3)n2)cc1 | 2.35% (inactive)
CC(/C=C/C1(O)C(C)CC(=O)CC1(C)C)OC1OC(CO)C(O)C(O)C1O (stereo not drawn) | -6.26% (inactive)
Cc1cc2c(C)nc(N/N=C/c3ccccc3)nc2o1 | 3.67% (inactive)
O=C1CCCCN1CCCC(=O)N1CCCC(Nc2ccc(F)cc2)C1 (stereo not drawn) | -1.53% (inactive)
O=c1nc(N/N=C/c2ccco2)cn[nH]1 | 8.33% (inactive)
O=C(COc1ccc([N+](=O)[O-])cc1Cl)Nn1cnnc1 | -1.51% (inactive)
O=C(Nc1ccccc1Cl)Nn1cnnc1 | -5.2% (inactive)

Reference: PubChem BioAssay AID2178 (The Scripps Research Institute Molecular Screening Center, 2009)
